According to ChEMBL document CHEMBL3351743, “Chemopreventive effects of (-)-hinokinin against 1,2-dimethylhydrazine-induced genotoxicity and preneoplastic lesions in rat colon” (J Nat Prod, 2014):
The source made the active and inactive calls. No cut-off for these calls is given here.

Key:
Rattus norvegicus [1] = experiment: Toxicity in Wistar rat assessed as change in water intake at 10 to 40 mg/kg, po administered daily for 7 days; assay type: organism-based; design: dose 10-40 mg/kg, route oral; conditions: in vivo, 168 h
How it was run: (§1)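 Male Wistar rats, six per group, compound dosed by gavage in water/Tween 80 (97:3) daily for 7 days, with or without DMH 40 mg/kg sc. Body weight and water intake recorded daily; mean ± SD.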

Rattus norvegicus [2] = experiment: Toxicity in Wistar rat assessed as change in water intake at 40 mg/kg, po administered five times per week for 4 weeks; assay type: organism-based; design: dose 40 mg/kg, route oral; conditions: in vivo, 672 h
How it was run: (§2)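 Male Wistar rats, six per group, dosed by gavage in water/Tween 80 (97:3) five times weekly for 4 weeks, with or without DMH (four sc injections of 40 mg/kg in the first 2 weeks). Body weight and water intake recorded daily; mean ± SD.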

Rattus norvegicus [3] = experiment: Toxicity in Wistar rat assessed as body weight gain at 40 mg/kg, po administered five times per week for 4 weeks; assay type: organism-based; design: dose 40 mg/kg, route oral; conditions: in vivo, 672 h; how it was run: as §2
Rattus norvegicus [4] = experiment: Anticarcinogenic activity in Wistar rat colon assessed as reduction in frequency of DMH-induced aberrant crypt foci in proximal segment at 10 to 40 mg/kg, po administered five times per week for 4 weeks; assay type: functional, organism-based
How it was run: (§3)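 Male Wistar rats (~120 g, 4−5 weeks old, 1 week acclimation), six per group. Compound in water/Tween 80 (97:3) given by gavage five times weekly for 4 weeks. DMH dissolved in EDTA solution, 160 mg/kg total given as four sc injections of 40 mg/kg, twice weekly over the first 2 weeks. Colons formalin-fixed 24 h, stained with 0.02% methylene blue; 50 fields per segment at 100×; ACF counted, mean ± SD, ANOVA/Tukey.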

Rattus norvegicus [5] = experiment: Antigenotoxic activity in Wistar rat peripheral blood assessed as reduction in DMH-induced increase in nucleoids at 40 mg/kg, po administered daily for 7 days; assay type: functional; design: scale not given: the % may be the effect or the level left
How it was run: (§4)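 Male Wistar rats, six per group. Compound in water/Tween 80 (97:3) given by daily gavage for 7 days. DMH 40 mg/kg sc given 4 h before sampling on day 7. Cells used only at ≥80% viability. Scoring: 100 nucleoids per animal visually classed 0–3 by tail length relative to head diameter. % reduction = (DMH − treated)/(DMH − negative control) × 100, based on damaged cells.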

Rattus norvegicus [6] = experiment: Antigenotoxic activity in Wistar rat peripheral blood assessed as reduction in DMH-induced increase in nucleoids at 10 mg/kg, po administered daily for 7 days; assay type: functional; design: scale not given: the % may be the effect or the level left; how it was run: as §4
Rattus norvegicus [7] = experiment: Anticarcinogenic activity in Wistar rat colon assessed as reduction in frequency of DMH-induced aberrant crypt foci in middle segment at 10 to 40 mg/kg, po administered five times per week for 4 weeks; assay type: functional, organism-based; how it was run: as §3
Rattus norvegicus [8] = experiment: Antigenotoxic activity in Wistar rat peripheral blood assessed as reduction in DMH-induced increase in nucleoids at 20 mg/kg, po administered daily for 7 days; assay type: functional; design: scale not given: the % may be the effect or the level left; how it was run: as §4
Rattus norvegicus [9] = experiment: Toxicity in Wistar rat assessed as body weight gain at 10 to 40 mg/kg, po administered daily for 7 days; assay type: organism-based; design: dose 10-40 mg/kg, route oral; conditions: in vivo, 168 h; how it was run: as §1
Rattus norvegicus [10] = experiment: Anticarcinogenic activity in Wistar rat colon assessed as reduction in frequency of DMH-induced aberrant crypt foci in distal segment at 10 to 40 mg/kg, po administered five times per week for 4 weeks; assay type: functional, organism-based; how it was run: as §3

O=C1OC[C@H](Cc2ccc3c(c2)OCO3)[C@H]1Cc1ccc2c(c1)OCO2 [HINOKININ]
Activity (Rattus norvegicus [1]): Non-toxic
Activity (Rattus norvegicus [2]): Non-toxic
Activity (Rattus norvegicus [3]): Non-toxic
Activity (Rattus norvegicus [4]): inactive
Activity (Rattus norvegicus [5]): 54.7%
Activity (Rattus norvegicus [6]): 43.2%
Activity (Rattus norvegicus [7]): Active
Activity (Rattus norvegicus [8]): 50.4%
Activity (Rattus norvegicus [9]): Non-toxic
Activity (Rattus norvegicus [10]): Active
